Results published in ChEMBL document CHEMBL5608187, “Discovery of pyridoquinoxaline-based new P-gp inhibitors as coadjutant against Multi Drug Resistance in cancer” (Eur J Med Chem, 2024).
Calls of active or inactive are those of the source. No cut-off for these calls is given here.

Assays:
[1] = molecular target: T1, ATP-dependent translocase ABCB1 (Homo sapiens, UniProt P08183); experiment: Inhibition of P-gp in human CAKI-2 cells assessed as increase in green fluorescence intensity at 0.1 to 10 uM incubated for 15 mins followed by incubation with EFFLUX-ID Green Detection Reagent and Hoeschst-33342 dye and measured after 30 mins by fluorescence analysis; format: cell-based; conditions: caki-2, 0.25 h, dose 0.1-10 µM
T1 sequence (P08183 whole entry): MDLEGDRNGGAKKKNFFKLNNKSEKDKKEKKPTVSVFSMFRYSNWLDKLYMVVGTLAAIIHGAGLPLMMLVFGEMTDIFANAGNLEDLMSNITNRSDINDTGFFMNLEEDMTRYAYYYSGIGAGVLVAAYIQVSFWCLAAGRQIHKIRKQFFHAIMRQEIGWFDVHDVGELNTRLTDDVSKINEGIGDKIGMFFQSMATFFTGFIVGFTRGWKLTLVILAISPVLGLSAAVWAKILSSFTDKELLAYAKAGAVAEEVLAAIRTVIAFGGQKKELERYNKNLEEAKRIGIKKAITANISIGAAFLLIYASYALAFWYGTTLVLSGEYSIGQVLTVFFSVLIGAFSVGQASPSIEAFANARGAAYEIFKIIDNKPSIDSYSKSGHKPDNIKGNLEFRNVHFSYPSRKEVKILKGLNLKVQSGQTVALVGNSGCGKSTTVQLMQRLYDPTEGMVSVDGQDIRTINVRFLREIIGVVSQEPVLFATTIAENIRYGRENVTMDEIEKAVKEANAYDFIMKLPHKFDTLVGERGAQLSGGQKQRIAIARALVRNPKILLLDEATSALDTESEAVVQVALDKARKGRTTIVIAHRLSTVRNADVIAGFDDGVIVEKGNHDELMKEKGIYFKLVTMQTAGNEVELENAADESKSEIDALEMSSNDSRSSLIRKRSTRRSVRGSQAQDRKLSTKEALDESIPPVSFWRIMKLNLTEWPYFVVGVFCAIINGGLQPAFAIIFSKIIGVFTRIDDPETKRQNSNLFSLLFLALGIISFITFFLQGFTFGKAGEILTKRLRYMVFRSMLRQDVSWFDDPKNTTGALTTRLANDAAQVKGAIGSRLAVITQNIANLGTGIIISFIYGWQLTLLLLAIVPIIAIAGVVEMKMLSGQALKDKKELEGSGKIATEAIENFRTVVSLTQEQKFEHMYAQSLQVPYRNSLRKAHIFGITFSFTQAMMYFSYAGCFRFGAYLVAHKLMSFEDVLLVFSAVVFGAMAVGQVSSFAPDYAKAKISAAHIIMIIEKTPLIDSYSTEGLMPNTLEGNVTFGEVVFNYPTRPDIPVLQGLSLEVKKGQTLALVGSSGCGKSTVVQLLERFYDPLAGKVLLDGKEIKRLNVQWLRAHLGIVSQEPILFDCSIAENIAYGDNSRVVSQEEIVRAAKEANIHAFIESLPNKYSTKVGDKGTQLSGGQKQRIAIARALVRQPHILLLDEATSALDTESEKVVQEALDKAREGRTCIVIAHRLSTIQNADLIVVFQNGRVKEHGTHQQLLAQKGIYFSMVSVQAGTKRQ
Method in brief: (§1)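 5000 cells/well in phenol-red-free medium plated 24 h before; compounds 0.1, 1, 10 µM for 15 min, then EFLUXX-ID Green reagent (1:200) plus Hoechst-33342 1 µg/mL, 30 min 37 °C. Widefield imaging; median green intensity from 250 cells per well normalized to untreated wells. Mean ± SD of three wells; one-tailed t-test.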

[2] = molecular target: T1, ATP-dependent translocase ABCB1; experiment: Inhibition of P-gp in human HCT-15 cells assessed as increase in green fluorescence intensity at 0.1 to 10 uM incubated for 15 mins followed by incubation with EFFLUX-ID Green Detection Reagent and Hoeschst-33342 dye and measured after 30 mins by fluorescence analysis; format: cell-based; conditions: hct-15, 0.25 h, dose 0.1-10 µM; method in brief: as §1
[3] = molecular target: T1, ATP-dependent translocase ABCB1; experiment: Inhibition of P-gp in human HCT-15 cells assessed as increase in green fluorescence intensity at 0.1 to 1 uM incubated for 15 mins followed by incubation with EFFLUX-ID Green Detection Reagent and Hoeschst-33342 dye and measured after 30 mins by fluorescence analysis; format: cell-based; conditions: hct-15, 0.25 h, dose 0.1-1 µM; method in brief: as §1
SK-HEP1 [4] = experiment: Coadjutant activity against multidrug resistance in human SK-HEP1 cells assessed as potentiation of vincristine-induced cell growth inhibition at 4 uM incubated for 72 hrs in presence of 0.02 to 20 uM vincristine by SiR-DNA/CellTox Green Dye based fluorescence analysis; format: functional
Method in brief: (§2)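 Growth by live-cell imaging: 500 cells/well plated with SiR-DNA and CellTox Green dye; serial dilutions in phenol-red-free complete medium added next day. Imaged at addition and at 72 h. Live cells = SiR-DNA nuclei minus CellTox-positive dead cells; percentage growth calculated. Three technical replicates; two-tailed t-test. Inhibitor paired with anticancer drug at fixed or scaled levels.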

HGC-27 = experiment: Coadjutant activity against multidrug resistance in human HGC-27 cells assessed as potentiation of vincristine-induced cell growth inhibition by measuring cell growth at 4 uM incubated for 72 hrs in presence of 0.02 to 20 uM vincristine by SiR-DNA/CellTox Green Dye based fluorescence analysis; format: functional; design: scale not given: the % may be the effect or the level left; method in brief: as §2
[5] = Cytotoxicity against human HGC-27 cells assessed as inhibition of cell growth at 4 uM incubated for 72 hrs by SiR-DNA/CellTox Green Dye based fluorescence analysis relative to control; format: toxicity
Method in brief: (§3)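 Single-agent control at 4 µM, no anticancer drug. 500 cells/well with SiR-DNA and CellTox Green; imaged at addition and 72 h. Live count = total nuclei minus dead cells, expressed as percent growth. Three technical replicates.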

MeWo = experiment: Cytotoxicity against human MeWo cells assessed as inhibition of cell growth at 4 uM incubated for 72 hrs by SiR-DNA/CellTox Green Dye based fluorescence analysis; format: toxicity; method in brief: as §3
U-87 MG [6] = experiment: Cytotoxicity against human U-87 MG cells assessed as inhibition of cell growth at 4 uM incubated for 72 hrs by SiR-DNA/CellTox Green Dye based fluorescence analysis; format: toxicity; conditions: u-87mg atcc; method in brief: as §3
A704 = experiment: Coadjutant activity against multidrug resistance in human A704 cells assessed as potentiation of etoposide-induced cell growth inhibition at 4 uM incubated for 72 hrs in presence of 0.04 to 40 uM etoposide by SiR-DNA/CellTox Green Dye based fluorescence analysis; format: functional; method in brief: as §2
U-87 MG [7] = experiment: Coadjutant activity against multidrug resistance in human U-87 MG cells assessed as potentiation of etoposide-induced cell growth inhibition at 4 uM incubated for 72 hrs in presence of 0.04 to 40 uM etoposide by SiR-DNA/CellTox Green Dye based fluorescence analysis; format: functional; conditions: U-87MG ATCC; method in brief: as §2
SK-N-SH = experiment: Coadjutant activity against multidrug resistance in human SK-N-SH cells assessed as potentiation of etoposide-induced cell growth inhibition at 4 uM incubated for 72 hrs in presence of 0.04 to 40 uM etoposide by SiR-DNA/CellTox Green Dye based fluorescence analysis; format: functional; method in brief: as §2
SK-HEP1 [8] = experiment: Coadjutant activity against multidrug resistance in human SK-HEP1 cells assessed as potentiation of cisplatin-induced cell growth inhibition at 4 uM incubated for 72 hrs in presence of 0.1 to 100 uM cisplatin by SiR-DNA/CellTox Green Dye based fluorescence analysis; format: functional
Method in brief: (§4)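 Cisplatin co-treatment, 72 h imaging growth assay (SiR-DNA nuclei minus CellTox Green dead cells, 500 cells/well, phenol-red-free medium). Combinations: inhibitor fixed with cisplatin 0.1–100 µM, or cisplatin fixed at 0.25 µM with inhibitor 0.25–4 µM. Three technical replicates, mean ± SD; two-tailed t-test.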

HT-29 = experiment: Coadjutant activity against multidrug resistance in human HT-29 cells assessed as potentiation of cisplatin-induced cell growth inhibition at 0.25 to 4 uM incubated for 72 hrs in presence of 0.25 uM cisplatin by SiR-DNA/CellTox Green Dye based fluorescence analysis; format: functional; conditions: dose 0.25-4 µM; method in brief: as §4
HuP-T3 = experiment: Coadjutant activity against multidrug resistance in human HuP-T3 cells assessed as potentiation of cisplatin-induced cell growth inhibition at 0.25 to 4 uM incubated for 72 hrs in presence of 0.25 uM cisplatin by SiR-DNA/CellTox Green Dye based fluorescence analysis; format: functional; conditions: dose 0.25-4 µM; method in brief: as §4
SK-HEP1 [9] = experiment: Coadjutant activity against multidrug resistance in human SK-HEP1 cells assessed as potentiation of cisplatin-induced cell growth inhibition at 0.25 to 4 uM incubated for 72 hrs in presence of 0.25 uM cisplatin by SiR-DNA/CellTox Green Dye based fluorescence analysis; format: functional; conditions: dose 0.25-4 µM; method in brief: as §4
HMC3 = experiment: Cytotoxicity against human HMC3 cells assessed as effect on cell viability at 0.1 to 100 uM incubated for 24 to 72 hrs by MTT assay; format: toxicity, cell-based; conditions: hmc3, 100 µM, dose lower 0.1 µM, time lower 24 hrs, dose upper 100 µM, time upper 72 hrs
Method in brief: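 HMC3 microglia in high-glucose DMEM/10% FBS, 37 °C 5% CO2, treated 0.1–100 µM for 24, 48 or 72 h; vehicle-treated controls. MTT 0.5 mg/mL, 4 h 37 °C, formazan dissolved in DMSO, read at 540 nm; viability as percent of control. Three independent experiments in triplicate, mean ± S.E.M., one-way ANOVA with Tukey.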

[10] = molecular target: T1, ATP-dependent translocase ABCB1; experiment: Inhibition of P-gp in human HCT-15 cells assessed as fold increase in green fluorescence intensity at 10 uM incubated for 15 mins followed by incubation with EFFLUX-ID Green Detection Reagent and Hoeschst-33342 dye and measured after 30 mins by fluorescence analysis relative to control; format: cell-based; conditions: hct-15, 0.25 h; method in brief: as §1

Compound: O=C(Nc1ccccc1)c1ccccc1OCc1nc2cc3cccnc3cc2nc1COc1ccccc1C(=O)Nc1ccccc1
- inhibition (INH) [1]: Active
- inhibition (INH) [2]: Active
- inhibition (INH) [3]: Dose-Dependent Effect
- Activity (SK-HEP1 [4]): Active
- Activity (HGC-27): 50%
- inhibition at 72 h, 4 µM [5]: 40%
- Activity (MeWo): Non-Toxic
- Activity (U-87 MG [6]): Non-Toxic
- Activity (A704): Active
- Activity (U-87 MG [7]): Active
- Activity (SK-N-SH): Active
- Activity (SK-HEP1 [8]): inactive
- Activity (HT-29): inactive
- Activity (HuP-T3): inactive
- Activity (SK-HEP1 [9]): inactive
- Activity (HMC3): Non-Toxic
- fold change (FC) [10]: 2
